Experimental data reported in ChEMBL document CHEMBL3286189, “Discovery and SAR studies of a novel class of cytotoxic 1,4-disubstituted piperidines via Ugi reaction” (Eur J Med Chem, 2014).

What was measured:
L1210 = test: Cytostatic activity against mouse L1210 cells assessed as inhibition of cell proliferation after 48 hrs by coulter counting analysis; assay type: functional, cell-based; conditions: Mus musculus, L1210, 48 h
Method in brief: (§1)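 Anti-proliferative screen in murine leukemia L1210, human T-lymphocyte CEM and human cervix carcinoma HeLa cultures. The value reported is the IC50, the concentration that inhibits cell proliferation by 50%.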

CCRF-CEM = test: Cytostatic activity against human CEM cells assessed as inhibition of cell proliferation after 72 hrs by coulter counting analysis; assay type: functional, cell-based; conditions: Homo sapiens, CCRF-CEM, 72 h; method in brief: as §1
HeLa = test: Cytostatic activity against human HeLa cells assessed as inhibition of cell proliferation after 72 hrs by coulter counting analysis; assay type: functional, cell-based; conditions: Homo sapiens, HeLa, 72 h; method in brief: as §1
CAKI-1 [1] = test: Cytostatic activity against human Caki1 cells assessed as inhibition of cell proliferation after 96 hrs by coulter counting analysis; assay type: functional, cell-based; conditions: CAKI-1, 96 h
Method in brief: (§2)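 Anti-proliferative testing extended to human kidney Caki-1 and human liver Huh-7 tumour cells. The value reported is the IC50, the concentration that inhibits tumour cell growth by 50%.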

Huh-7 = test: Cytostatic activity against human HuH7 cells assessed as inhibition of cell proliferation after 96 hrs by coulter counting analysis; assay type: functional, cell-based; conditions: Huh-7, 96 h; method in brief: as §2
HL-60 = test: Anticancer activity against human HL60 (TB) cells; assay type: functional
Method in brief: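 Run within the broad NCI-60 human tumour cell line panel screen of the National Cancer Institute.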

K562 = test: Anticancer activity against human K562 cells; assay type: functional
Method in brief: (§3)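 Values come from the NCI 60-cell-line human tumour panel, run on a single analog. Cytostatic and cytotoxic responses were read for each cell line across graded molar concentrations of that compound.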

RPMI-8226 = test: Anticancer activity against human RPMI8226 cells; assay type: functional; method in brief: as §3
SR = test: Anticancer activity against human SR cells; assay type: functional; method in brief: as §3
A549 = test: Anticancer activity against human A549/ATCC cells; assay type: functional; method in brief: as §3
HOP-62 = test: Anticancer activity against human HOP62 cells; assay type: functional; method in brief: as §3
NCI-H226 = test: Anticancer activity against human NCI-H226 cells; assay type: functional; method in brief: as §3
NCI-H23 = test: Anticancer activity against human NCI-H23 cells; assay type: functional; method in brief: as §3
COLO 205 = test: Anticancer activity against human COLO205 cells; assay type: functional; method in brief: as §3
HCT-116 = test: Anticancer activity against human HCT116 cells; assay type: functional; method in brief: as §3
[2] = Anticancer activity against human HCT15 cells; assay type: functional; method in brief: as §3
SW-620 = test: Anticancer activity against human SW620 cells; assay type: functional; method in brief: as §3
SF-268 = test: Anticancer activity against human SF268 cells; assay type: functional; method in brief: as §3
[3] = Anticancer activity against human SF295 cells; assay type: functional; method in brief: as §3
SNB-75 = test: Anticancer activity against human SNB75 cells; assay type: functional; method in brief: as §3
U-251 = test: Anticancer activity against human U251 cells; assay type: functional; method in brief: as §3
[4] = Anticancer activity against human LOXIMVI cells; assay type: functional; conditions: LOX IMVI; method in brief: as §3
M14 = test: Anticancer activity against human M14 cells; assay type: functional; method in brief: as §3
MDA-MB-435 = test: Anticancer activity against human MDA-MB-435 cells; assay type: functional; method in brief: as §3
SK-MEL-5 = test: Anticancer activity against human SK-MEL-5 cells; assay type: functional; method in brief: as §3
[5] = Anticancer activity against human UACC257 cells; assay type: functional
Method in brief: (§4)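 Assayed in the NCI Cancer-60 human tumour cell line panel, with activity read across several log-step concentrations.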

[6] = Anticancer activity against human UACC62 cells; assay type: functional; method in brief: as §4
[7] = Anticancer activity against human OVCAR3 cells; assay type: functional; method in brief: as §3
NCI/ADR-RES = test: Anticancer activity against human NCI/ADR-RES cells; assay type: functional; method in brief: as §3
SK-OV-3 = test: Anticancer activity against human SKOV3 cells; assay type: functional; method in brief: as §3
A498 = test: Anticancer activity against human A498 cells; assay type: functional; method in brief: as §3
CAKI-1 [8] = test: Anticancer activity against human Caki1 cells; assay type: functional
[9] = Anticancer activity against human RXF393 cells; assay type: functional; method in brief: as §3
SN12C = test: Anticancer activity against human SN12C cells; assay type: functional; method in brief: as §3
TK-10 = test: Anticancer activity against human TK10 cells; assay type: functional; method in brief: as §3
[10] = Anticancer activity against human UO31 cells; assay type: functional; method in brief: as §4
PC-3 = test: Anticancer activity against human PC3 cells; assay type: functional; method in brief: as §3
DU-145 = test: Anticancer activity against human DU145 cells; assay type: functional; method in brief: as §3
MDA-MB-231 = test: Anticancer activity against human MDA-MB-231/ATCC cells; assay type: functional; method in brief: as §3
T47D = test: Anticancer activity against human T47D cells; assay type: functional; method in brief: as §3
[11] = read-out: pLC50 (the source's name) (converted)

## CC(C)(C)OC(=O)N[C@@H](Cc1ccccc1)C(=O)N(Cc1ccccc1)C1(C(=O)NCc2ccccc2)CCN(Cc2ccccc2)CC1
L1210
  IC50: 3.5 µM
CCRF-CEM
  IC50: 4.4 µM
HeLa
  IC50: 4.2 µM
CAKI-1 [1]
  IC50: 9.5 µM
Huh-7
  IC50: 6.4 µM
HL-60
  GI50: 2.51 µM
HL-60; [11]
  CC50: > 100 µM
HL-60; read-out: pTGI (converted)
  TGI: 6.17 µM
K562
  GI50: 3.39 µM
K562; [11]
  CC50: > 100 µM
K562; read-out: pTGI
  TGI: > 100 µM
RPMI-8226
  GI50: 2.19 µM
RPMI-8226; [11]
  CC50: > 100 µM
RPMI-8226; read-out: pTGI (converted)
  TGI: 6.92 µM
SR
  GI50: 2.34 µM
SR; [11]
  CC50: > 100 µM
SR; read-out: pTGI (converted)
  TGI: 7.59 µM
A549
  GI50: 3.89 µM
A549; [11]
  CC50: > 100 µM
A549; read-out: pTGI
  TGI: > 100 µM
HOP-62
  GI50: 3.89 µM
HOP-62; [11]
  CC50: > 100 µM
HOP-62; read-out: pTGI
  TGI: > 100 µM
NCI-H226
  GI50: 3.24 µM
NCI-H226; [11]
  CC50: > 100 µM
NCI-H226; read-out: pTGI
  TGI: > 100 µM
NCI-H23
  GI50: 5.62 µM
NCI-H23; [11]
  CC50: > 100 µM
NCI-H23; read-out: pTGI
  TGI: > 100 µM
COLO 205
  GI50: 1.66 µM
COLO 205; [11]
  CC50: 6.61 µM
COLO 205; read-out: pTGI (converted)
  TGI: 3.31 µM
HCT-116
  GI50: 2.4 µM
HCT-116; [11]
  CC50: > 100 µM
HCT-116; read-out: pTGI (converted)
  TGI: 10 µM
[2]; HCT-15
  GI50: 3.16 µM
[2]; HCT-15, read-out: pLC50 (the source's name) (converted)
  CC50: > 100 µM
[2]; HCT-15, read-out: pTGI
  TGI: > 100 µM
SW-620
  GI50: 3.47 µM
SW-620; [11]
  CC50: > 100 µM
SW-620; read-out: pTGI
  TGI: > 100 µM
SF-268
  GI50: 4.9 µM
SF-268; [11]
  CC50: > 100 µM
SF-268; read-out: pTGI
  TGI: > 100 µM
[3]; SF-295
  GI50: 2.88 µM
[3]; SF-295, read-out: pLC50 (the source's name) (converted)
  CC50: > 100 µM
[3]; SF-295, read-out: pTGI
  TGI: > 100 µM
SNB-75
  GI50: 2.95 µM
SNB-75; [11]
  CC50: > 100 µM
SNB-75; read-out: pTGI
  TGI: > 100 µM
U-251
  GI50: 3.16 µM
U-251; [11]
  CC50: > 100 µM
U-251; read-out: pTGI
  TGI: > 100 µM
[4]
  GI50: 3.63 µM
[4]; [11]
  CC50: > 100 µM
[4]; read-out: pTGI (converted)
  TGI: 21.4 µM
M14
  GI50: 2.63 µM
M14; [11]
  CC50: > 100 µM
M14; read-out: pTGI (converted)
  TGI: 44.7 µM
MDA-MB-435
  GI50: 3.02 µM
MDA-MB-435; [11]
  CC50: > 100 µM
MDA-MB-435; read-out: pTGI
  TGI: > 100 µM
SK-MEL-5
  GI50: 1.74 µM
SK-MEL-5; [11]
  CC50: 6.31 µM
SK-MEL-5; read-out: pTGI (converted)
  TGI: 3.31 µM
[5]; UACC-257
  GI50: 2.57 µM
[5]; UACC-257, read-out: pLC50 (the source's name) (converted)
  CC50: > 100 µM
[5]; UACC-257, read-out: pTGI
  TGI: > 100 µM
[6]; UACC-62
  GI50: 2.51 µM
[6]; UACC-62, read-out: pLC50 (the source's name) (converted)
  CC50: > 100 µM
[6]; UACC-62, read-out: pTGI (converted)
  TGI: 7.94 µM
[7]; OVCAR-3
  GI50: 3.98 µM
[7]; OVCAR-3, read-out: pLC50 (the source's name) (converted)
  CC50: > 100 µM
[7]; OVCAR-3, read-out: pTGI
  TGI: > 100 µM
NCI/ADR-RES
  GI50: 2.88 µM
NCI/ADR-RES; [11]
  CC50: > 100 µM
NCI/ADR-RES; read-out: pTGI (converted)
  TGI: 46.8 µM
SK-OV-3
  GI50: 3.02 µM
SK-OV-3; [11]
  CC50: > 100 µM
SK-OV-3; read-out: pTGI
  TGI: > 100 µM
A498
  GI50: 1.45 µM
A498; [11]
  CC50: > 100 µM
A498; read-out: pTGI (converted)
  TGI: 6.31 µM
CAKI-1 [8]
  GI50: 2.34 µM
CAKI-1 [8]; [11]
  CC50: > 100 µM
CAKI-1 [8]; read-out: pTGI
  TGI: > 100 µM
[9]; RXF 393
  GI50: 3.09 µM
[9]; RXF 393, read-out: pLC50 (the source's name) (converted)
  CC50: > 100 µM
[9]; RXF 393, read-out: pTGI
  TGI: > 100 µM
SN12C
  GI50: 3.47 µM
SN12C; [11]
  CC50: > 100 µM
SN12C; read-out: pTGI
  TGI: > 100 µM
TK-10
  GI50: 3.16 µM
TK-10; [11]
  CC50: > 100 µM
TK-10; read-out: pTGI (converted)
  TGI: 70.8 µM
[10]; UO-31
  GI50: 2.14 µM
[10]; UO-31, read-out: pLC50 (the source's name) (converted)
  CC50: > 100 µM
[10]; UO-31, read-out: pTGI
  TGI: > 100 µM
PC-3
  GI50: 2.45 µM
PC-3; [11]
  CC50: > 100 µM
PC-3; read-out: pTGI
  TGI: > 100 µM
DU-145
  GI50: 5.37 µM
DU-145; [11]
  CC50: > 100 µM
DU-145; read-out: pTGI
  TGI: > 100 µM
MDA-MB-231
  GI50: 3.02 µM
MDA-MB-231; [11]
  CC50: > 100 µM
MDA-MB-231; read-out: pTGI (converted)
  TGI: 79.4 µM
T47D
  GI50: 2.88 µM
T47D; [11]
  CC50: > 100 µM
T47D; read-out: pTGI
  TGI: > 100 µM
